In ChEMBL document CHEMBL1128718, “2-Substituted penems with amino acid-related side chains: synthesis and antibacterial activity of a new series of beta-lactam antibiotics” (1995):
≈ marks a conversion by molar mass, not a printed value.

What was measured:
Format in all cases: functional
Pseudomonas aeruginosa [1] = test: In Vitro antibacterial activity against (Pa G242) hyperpermeable Pseudomonas aeruginosa strain
In short: (§1)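 Panel of standard ATCC strains plus modified strains: methicillin-resistant, hyperpermeable, β-lactamase-producing (TEM1, TEM2, SHV) and β-lactamase-lacking. MIC determined in Mueller Hinton 2 medium, inoculum 10⁴ cells/mL, incubated 24 h at 37 °C.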

Staphylococcus aureus [2] = test: In vitro antibacterial activity against Sa MR(II) homogeneous methicillin resistant Staphylococcus aureus
In short: (§2)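 MIC was determined in Mueller Hinton 2 medium with an inoculum of 10⁴ cells/mL and incubation for 24 h at 37 °C. Strains: Sa(I) is S. aureus ATCC 29213; Sa MR(I) is a heterogeneous methicillin-resistant S. aureus; Sa MR(II) is a homogeneous methicillin-resistant S. aureus.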

Enterococcus faecalis [3] = test: In Vitro antibacterial activity against (Ef) Enterococcus faecalis ATCC 29212; in short: as §1
Escherichia coli [4] = test: In Vitro antibacterial activity against (Ec) Escherichia coli ATCC 25922; in short: as §1
Escherichia coli [5] = test: In Vitro antibacterial activity against (Ec SHV) Escherichia coli […] strain; in short: as §1
Staphylococcus aureus [6] = test: In vitro antibacterial activity against Sa(I) Staphylococcus aureus ATCC 29213; in short: as §2
Staphylococcus aureus [7] = test: In vitro antibacterial activity against Sa MR(I) heterogeneous methicillin resistant Staphylococcus aureus; in short: as §2
Escherichia coli [8] = test: In Vitro antibacterial activity against (Ec DC2) hyperpermeable Escherichia coli strain; in short: as §1
Pseudomonas aeruginosa [9] = test: In Vitro antibacterial activity against(Pa) Pseudomonas aeruginosa ATCC 27853; in short: as §1
Escherichia coli [10] = test: In Vitro antibacterial activity against (Ec TEM2) Escherichia coli […] strain; in short: as §1
Escherichia coli [11] = test: In Vitro antibacterial activity against (Ec TEM1) Escherichia coli […] strain; in short: as §1
Staphylococcus aureus [12] = test: In vitro antibacterial activity against Sa(II) Staphylococcus aureus ATCC 25923; in short: as §1
Escherichia coli [13] = test: In Vitro antibacterial activity against (Ec L) Escherichia coli […] strain; in short: as §1
Pseudomonas aeruginosa [14] = test: In Vitro antibacterial activity against (Pa) hyperpermeable Pseudomonas aeruginosa […] strain; in short: as §1
Haemophilus influenzae = test: In vitro Anti Bacterial Activity (MIC90) against 90% of tested clinical Isolates of Haemophilus Influenzae(21)
In short: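 MIC90 over clinical isolates; MICs in Haemophilus Test Medium Base with Haemophilus Test Medium Supplement, inoculum 10⁴ cells/mL, 24–48 h at 37 °C.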

Moraxella catarrhalis = test: In vitro Anti Bacterial Activity (MIC90) against 90% of tested clinical Isolates of Branhamella catarrhalis(27)
Bacteroides fragilis = test: In vitro Anti Bacterial Activity (MIC90) against 90% of tested clinical Isolates of Bacteroides fragilis(15)
In short: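 MIC90 over clinical anaerobe isolates; MICs in Wilkins-Chalgren agar, inoculum 10⁵ cells/mL, 24–48 h at 37 °C.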

Clostridium perfringens = test: In vitro Anti Bacterial Activity (MIC90) against 90% of tested clinical Isolates of Clostridium perfringens(27)
In short: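 MIC90 over clinical isolates of this anaerobic species, taken from the MIC distribution. Anaerobes were tested on Wilkins-Chalgren agar with an inoculum of 10⁵ cells/mL and incubated 24–48 h at 37 °C.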

Klebsiella pneumoniae = test: In Vitro Anti Bacterial Activity (MIC90) against 90% of tested clinical Isolates of Klebsiella pneumoniae(20)
In short: (§3)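 Over 500 clinical isolates tested in total; the line gives the isolate count. MIC90 for aerobes by dilution in Mueller Hinton 2 medium, inoculum 10⁴ cells/mL, incubated 24 h at 37 °C.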

Yersinia sp. = test: In Vitro Anti Bacterial Activity (MIC90) against 90% of tested clinical Isolates of Yersinia species(20); settings: Yersinia sp. (in: enterobacteria)
Streptococcus agalactiae = test: In vitro Anti Bacterial Activity (MIC90) against 90% of tested clinical Isolates of Streptococcus agalactiaeB(21)
[15] = system: Staphylococcus epidermidis; test: In vitro Anti Bacterial Activity (MIC90) against 90% of tested clinical Isolates of S. epidermidis(13)
In short: (§4)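 Aerobic clinical isolates; MICs in Mueller Hinton 2 medium, inoculum 10⁴ cells/mL, incubated 24 h at 37 °C; MIC90 taken across isolates of each species.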

Streptococcus pneumoniae = test: In Vitro Anti Bacterial Activity (MIC90) against 90% of tested clinical Isolates of Streptococcus pneumoniae (23)
Staphylococcus aureus [16] = test: In vitro Anti Bacterial Activity (MIC90) against 90% of tested clinical Isolates of Staphylococcus aureus MS (6); in short: as §4
Streptococcus pyogenes = test: In vitro Anti Bacterial Activity (MIC90) against 90% of tested clinical Isolates of Streptococcus pyogenes(31)
Listeria monocytogenes = test: In vitro Anti Bacterial Activity (MIC90) against 90% of tested clinical Isolates of Listeria monocytogenes (20)
Enterococcus faecalis [17] = test: In vitro Anti Bacterial Activity (MIC90) against 90% of tested clinical Isolates of Enterococcus faecalis(47); in short: as §4
Staphylococcus aureus [18] = test: In vitro Anti Bacterial Activity (MIC90) against 90% of tested clinical Isolates of Staphylococcus aureus MV (20)
Enterococcus faecium = test: In vitro Anti Bacterial Activity (MIC90) against 90% of tested clinical Isolates of Enterococcus faecium(47); in short: as §4
Aeromonas = test: In vitro 90% of tested clinical Isolates of Aeromonas species(21); in short: as §3

C[C@@H](O)[C@H]1C(=O)N2C(C(=O)O)=C(CSC(=S)N(C)CC(N)=O)S[C@H]12
MIC (Pseudomonas aeruginosa [1]): 8 µg/mL (≈ 20.4 µM)
MIC (Staphylococcus aureus [2]): 2 µg/mL (≈ 5.11 µM)
MIC (Enterococcus faecalis [3]): 8 µg/mL (≈ 20.4 µM)
MIC (Escherichia coli [4]): 8 µg/mL (≈ 20.4 µM)
MIC (Escherichia coli [5]): 16 µg/mL (≈ 40.9 µM)
MIC (Staphylococcus aureus [6]): 0.12 µg/mL (≈ 0.307 µM)
MIC (Staphylococcus aureus [7]): 0.03 µg/mL (≈ 0.0766 µM)
MIC (Escherichia coli [8]): 0.5 µg/mL (≈ 1.28 µM)
MIC (Pseudomonas aeruginosa [9]): > 64 µg/mL
MIC (Escherichia coli [10]): 8 µg/mL (≈ 20.4 µM)
MIC (Escherichia coli [11]): 8 µg/mL (≈ 20.4 µM)
MIC (Staphylococcus aureus [12]): 0.12 µg/mL (≈ 0.307 µM)
MIC (Escherichia coli [13]): 16 µg/mL (≈ 40.9 µM)
MIC (Pseudomonas aeruginosa [14]): 4 µg/mL (≈ 10.2 µM)

CC1(C)S[C@@H]2[C@H](NC(=O)[C@H](N)c3ccc(O)cc3)C(=O)N2[C@H]1C(=O)O [AMOXICILLIN]
MIC90 (Haemophilus influenzae): 1 µg/mL (≈ 2.74 µM)
MIC90 (Moraxella catarrhalis): 2 µg/mL (≈ 5.47 µM)
MIC90 (Bacteroides fragilis): 32 µg/mL (≈ 87.6 µM)
MIC90 (Clostridium perfringens): 0.06 µg/mL (≈ 0.164 µM)
MIC90 (Klebsiella pneumoniae): > 64 µg/mL
MIC90 (Yersinia sp.): > 64 µg/mL
MIC90 (Streptococcus agalactiae): 0.06 µg/mL (≈ 0.164 µM)
MIC90 [15]: 4 µg/mL (≈ 10.9 µM)
MIC90 (Streptococcus pneumoniae): 0.015 µg/mL (≈ 0.041 µM)
MIC90 (Staphylococcus aureus [16]): 1 µg/mL (≈ 2.74 µM)
MIC90 (Streptococcus pyogenes): 0.015 µg/mL (≈ 0.041 µM)
MIC90 (Listeria monocytogenes): 0.5 µg/mL (≈ 1.37 µM)
MIC90 (Enterococcus faecalis [17]): 0.5 µg/mL (≈ 1.37 µM)
MIC90 (Staphylococcus aureus [18]): 32 µg/mL (≈ 87.6 µM)
MIC90 (Enterococcus faecium): 32 µg/mL (≈ 87.6 µM)
MIC90 (Aeromonas): > 32 µg/mL
